Experimental data from ChEMBL document CHEMBL2417386, “Novel conjugated quinoline-indoles compromise Plasmodium falciparum mitochondrial function and show promising antimalarial activity” (J Med Chem, 2013).

Columns and labels:
[1] = Dissociation constant, pKa of the compound at 50 uM by spectrophotometric analysis; assay type: physicochemical
[2] = Selectivity index, ratio of IC50 for HEK293 cells to IC50 for Plasmodium falciparum 3D7 after 72 hrs; assay type: toxicity, cell-based; conditions: human, read-out: Ratio IC50
Procedure, shortened: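 Parasite (3D7) viability assay and HEK293 viability assay, each with a 72 h exposure. Index taken as the ratio of the IC50 values, HEK293 over 3D7.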

[3] = tested on: Plasmodium falciparum; assay: Antimalarial activity against mid to late trophozoite stage of Plasmodium falciparum 3D7 infected in RBC assessed as nonviable parasite at 0.6 uM after 0.5 hrs by SYTO 61 staining-based flow cytometric analysis relative to untreated control; assay type: functional
[4] = tested on: Plasmodium falciparum; assay: Antimalarial activity against mid to late trophozoite stage of Plasmodium falciparum 3D7 infected in RBC assessed as abnormal mitochondria at 15 uM after 0.5 hrs by MitoTracker Red CMXRos-based fluorescence microscopic analysis relative to untreated control; assay type: functional
[5] = tested on: Plasmodium falciparum; assay: Gametocytocidal activity against synchronous stage 4 to 5 of transgenic Plasmodium falciparum NF54 gametocyte harboring pfs16 promoter assessed as parasite viability after 72 hrs by MitoTracker Red CMXRos-based assay; assay type: functional, organism-based; conditions: NF54, 72 h
[6] = tested on: Plasmodium falciparum; assay: Antimalarial activity against mid to late trophozoite stage of Plasmodium falciparum 3D7 infected in RBC assessed as nonviable parasite at 15 uM after 0.5 hrs by SYTO 61 staining-based flow cytometric analysis relative to untreated control; assay type: functional
[7] = tested on: Plasmodium falciparum; assay: Gametocytocidal activity against synchronous stage 1 to 3 of transgenic Plasmodium falciparum NF54 gametocyte harboring pfs16 promoter assessed as parasite viability after 72 hrs by luciferase reporter gene assay; assay type: functional, organism-based; conditions: NF54, 72 h
[8] = tested on: Plasmodium falciparum; assay: Antimalarial activity against mid to late trophozoite stage of Plasmodium falciparum 3D7 infected in RBC assessed as abnormal mitochondria at 3 uM after 0.5 hrs by MitoTracker Red CMXRos-based fluorescence microscopic analysis relative to untreated control; assay type: functional
[9] = Inhibition of beta-hematin formation after 24 hrs by spectrophotometric analysis in presence of nonidet P40; assay type: functional
[10] = tested on: Plasmodium falciparum; assay: Antimalarial activity against Plasmodium falciparum K1 infected in RBC assessed as growth inhibition after 48 hrs by SYBR Green-I fluorescence assay; assay type: functional, organism-based; conditions: K1, 48 h
Procedure, shortened: (§1)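 Parasite-infected red cells exposed to compound for 48 h; growth read by SYBR Green-I fluorescence; IC50 derived. Where a ± is given, it is the standard deviation of three individual experiments.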

[11] = tested on: Plasmodium falciparum; assay: Antimalarial activity against Plasmodium falciparum 3D7 infected in RBC assessed as growth inhibition after 48 hrs by SYBR Green-I fluorescence assay; assay type: functional, organism-based; conditions: 3D7, 48 h; procedure, shortened: as §1
[12] = tested on: Plasmodium falciparum; assay: Antimalarial activity against mid to late trophozoite stage of Plasmodium falciparum 3D7 infected in RBC assessed as nonviable parasite at 3 uM after 0.5 hrs by SYTO 61 staining-based flow cytometric analysis relative to untreated control; assay type: functional
[13] = tested on: Plasmodium falciparum; assay: Antimalarial activity against mid to late trophozoite stage of Plasmodium falciparum 3D7 infected in RBC assessed as abnormal mitochondria at 0.6 uM after 0.5 hrs by MitoTracker Red CMXRos-based fluorescence microscopic analysis relative to untreated control; assay type: functional

In the case of `Nc1cc(/C=C/c2c[nH]c3ccccc23)nc2ccccc12`, the pKa at 50 µM [1] is reported as 9.5, the selectivity ratio at 72 h [2] is reported as 79 and the Activity [3] is reported as 46%. It also gave an Activity [4] of 93%, an IC50 [5] of 1.4 µM and an Activity [6] of 88%. It also gave an IC50 [7] of 0.37 µM, an Activity [8] of 66% and an IC50 [9] of over 4000 µM. For the same molecule, the IC50 [10] was 0.39 µM, the IC50 [11] was 0.2 µM and the Activity [12] was 77%. The Activity [13] was 27%.
